Assay results as given in ChEMBL document CHEMBL2424630, “Synthesis and antioxidant evaluation of (S,S)- and (R,R)-secoisolariciresinol diglucosides (SDGs)” (Bioorg Med Chem Lett, 2013).
Activity calls are given as the source filed them. The calls are words filed in the database; no cut-off is given here.

Tests used:
[1] = system: Radical scavenging activity; assay: Antioxidant activity assessed as DPPH radical scavenging activity incubated for 20 mins under dark condition by spectrophotometric analysis; format: functional
[2] = Antioxidant activity assessed as hydroxyl radical scavenging activity at 8 uM to 1 mM by fluorescence assay relative to gallic acid; format: functional
In short: (§1)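 HORAC assay: hydroxyl radicals were generated from hydrogen peroxide by Fenton reaction, and oxidation of fluorescein was measured. Results are expressed as gallic acid equivalents, calculated from concentrations within the linear part of the calibration curve. Values are mean ± standard deviation, n = 3.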

[3] = Antioxidant activity assessed as reduction of K3FeCN6 by spectrophotometric analysis in presence of FeCl3; format: functional
In short: (§2)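 Reducing power: reduction of K3FeCN6 in the presence of FeCl3, read as absorbance of the ferric-ferrous complex. Response was linear over 1–100 μM, and the regression equation from that range gave EC50. Values are mean ± standard deviation, n = 3.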

[4] = Antioxidant activity assessed as peroxyl radical scavenging activity at 8 uM to 1 mM by fluorescence assay relative to trolox; format: functional
In short: (§3)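 ORAC assay: peroxyl radicals were generated by AAPH, and oxidation of fluorescein was measured. Results are expressed as Trolox equivalents, calculated from concentrations within the linear part of the calibration curve. Values are mean ± standard deviation, n = 3.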

[5] = Antioxidant activity assessed as reduction of K3FeCN6 at 1 to 500 uM by spectrophotometric analysis in presence of FeCl3; format: functional; in short: as §2
[6] = Ratio of alpha-tocopherol EC50 to compound EC50 for reduction of K3FeCN6; format: functional
[7] = system: Radical scavenging activity; assay: Antioxidant activity assessed as DPPH radical scavenging activity at 5 to 500 uM incubated for 20 mins under dark condition by spectrophotometric analysis; format: functional
[8] = Antioxidant activity assessed as trolox equivalents of peroxyl radical scavenging activity by fluorescence assay; format: functional; in short: as §3
[9] = Ratio of ascorbic acid acid EC50 to compound EC50 for reduction of K3FeCN6
[10] = Antioxidant activity assessed as gallic acid equivalents of hydroxyl radical scavenging activity by fluorescence assay; format: functional; in short: as §1

SMILES | EC50 [1] [µM] | EC50 [3] [µM] | fold change (FC) [2] | Activity [3] | fold change (FC) [4] | Activity [5] | Ratio EC50 [6] | Activity [7] | Activity [8] [equiv] | Ratio EC50 [9] | Activity [10] [equiv]
COc1cc(C[C@@H](CO[C@@H]2O[C@H](CO)[C@@H](O)[C@H](O)[C@H]2O)[C@H](CO[C@@H]2O[C@H](CO)[C@@H](O)[C@H](O)[C@H]2O)Cc2ccc(O)c(OC)c2)ccc1O | 124 | 332 | 2 | Dose-dependent effect | 2 | Active | 3 | Active | 2.2 | 3 | –
COc1cc(C[C@H](CO[C@@H]2O[C@H](CO)[C@@H](O)[C@H](O)[C@H]2O)[C@@H](CO[C@@H]2O[C@H](CO)[C@@H](O)[C@H](O)[C@H]2O)Cc2ccc(O)c(OC)c2)ccc1O (stereo in doubt; form 1) [(+)-SECOISOLARICIRESINOLDIGLUCOSIDE] | 83.9 | 275 | – | – | – | – | – | – | – | – | –
COc1cc(C[C@H](CO[C@@H]2O[C@H](CO)[C@@H](O)[C@H](O)[C@H]2O)[C@@H](CO[C@@H]2O[C@H](CO)[C@@H](O)[C@H](O)[C@H]2O)Cc2ccc(O)c(OC)c2)ccc1O (stereo in doubt; form 1) | – | – | – | Dose-dependent effect | 2 | Active | – | Active | 2.55 | – | 3.68
COc1cc(C[C@H](CO[C@@H]2O[C@H](CO)[C@@H](O)[C@H](O)[C@H]2O)[C@@H](CO[C@@H]2O[C@H](CO)[C@@H](O)[C@H](O)[C@H]2O)Cc2ccc(O)c(OC)c2)ccc1O (stereo in doubt; form 2) | – | – | 2 | Dose-dependent effect | 2 | Active | 3 | Active | 3.03 | 3 | –

More lines, main results first:

EC50 [1] [µM] | EC50 [3] [µM] | SMILES | fold change (FC) [2] | Activity [3] | fold change (FC) [4] | Activity [5] | Ratio EC50 [6] | Activity [7] | Activity [8] [equiv] | Ratio EC50 [9] | Activity [10] [equiv]
440 | 1130 | O=C1O[C@H]([C@@H](O)CO)C(O)=C1O [ASCORBIC ACID] | – | – | – | Active | – | Active | – | – | –
158 | 292 | COc1cc(C[C@H](CO[C@@H]2O[C@H](CO)[C@@H](O)[C@H](O)[C@H]2O)[C@@H](CO[C@@H]2O[C@H](CO)[C@@H](O)[C@H](O)[C@H]2O)Cc2ccc(O)c(OC)c2)ccc1O (stereo in doubt; form 2) [(+)-SECOISOLARICIRESINOLDIGLUCOSIDE] | – | – | – | – | – | – | – | – | –
133 | 945 | Cc1c(C)c2c(c(C)c1O)CC[C@@](C)(CCC[C@H](C)CCC[C@H](C)CCCC(C)C)O2 [ALPHA-TOCOPHEROL] | – | – | – | Active | – | Active | – | – | –
